Each block holds one molecule with its values, some of them ahead of it.
Legend:
L1210 [1] = assay: Compound was tested for percent increase in life span against L1210 lymphoid leukemia; format: functional, Mus musculus
L1210 [2] = assay: Antitumor activity against L1210 lymphoid leukemia in CD2F1 mice at 50 mg/injection and measured as mean survival time of treated mice in days/mean survival time of control mice x 100 before first treatment was reported; format: functional, Mus musculus
Summary of the method: (§1)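 CD2F1 mice in groups of six received 1 × 10⁵ L1210 lymphoid leukemia cells ip. Dosing was ip, once a day for 5 days, starting 24 h after tumor inoculation, under standard NCI protocol. %T/C = (mean survival time of treated mice in days / mean survival time of controls) × 100. Toxic deaths were excluded from the %T/C calculation.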

L1210 [3] = assay: Antitumor activity against L1210 lymphoid leukemia in CD2F1 mice at a dose of 50 mg/injection measured as difference between estimated tumor burdens before first treatment; format: functional, Mus musculus
Summary of the method: (§2)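 CD2F1 mice, in groups of six, received 1 × 10⁵ L1210 cells ip and were dosed ip once daily for 5 days from 24 h after inoculation. Net cell kill is the estimated change in tumor burden from before the first dose to just after the last. It is calculated as (T − C − Rx)/3.32Td, using the tumor doubling time observed in that test and survival after the last treatment.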

L1210 [4] = assay: Antitumor activity against L1210 lymphoid leukemia in CD2F1 mice at a dose of 300 mg/injection measured as difference between estimated tumor burdens before first treatment; format: functional, Mus musculus; summary of the method: as §2
L1210 [5] = assay: Antitumor activity against L1210 lymphoid leukemia in CD2F1 mice at 300 mg/injection and mean weight change (days 5 minus 1) of treated mice minus mean weight change of control mice before first treatment was reported; format: functional, Mus musculus
Summary of the method: (§3)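 CD2F1 mice, in groups of six, were inoculated ip with 1 × 10⁵ L1210 lymphoid leukemia cells. Dosing was ip once daily for 5 days, starting 24 h after inoculation. Toxicity was scored as the mean weight change of treated mice (day 5 minus day 1) minus the mean weight change of control mice.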

L1210 [6] = assay: Antitumor activity against L1210 lymphoid leukemia in CD2F1 mice at a dose of 50 mg/injection measured as difference between estimated tumor burdens before second treatment; format: functional, Mus musculus; summary of the method: as §2
L1210 [7] = assay: Antitumor activity against L1210 lymphoid leukemia in CD2F1 mice at a dose of 200 mg/injection measured as difference between estimated tumor burdens before first treatment; format: functional, Mus musculus; summary of the method: as §2
L1210 [8] = assay: Antitumor activity against L1210 lymphoid leukemia in CD2F1 mice at 200 mg/injection and measured as mean survival time of treated mice in days/mean survival time of control mice x 100 before second treatment was reported; format: functional, Mus musculus; summary of the method: as §1
L1210 [9] = assay: Antitumor activity against L1210 lymphoid leukemia in CD2F1 mice at 100 mg/injection and measured as mean survival time of treated mice in days/mean survival time of control mice x 100 before second treatment was reported; format: functional, Mus musculus; summary of the method: as §1
L1210 [10] = assay: Antitumor activity against L1210 lymphoid leukemia in CD2F1 mice at 25 mg/injection and measured as mean weight change (days 5 minus 1) of treated mice minus mean weight change of control mice before second treatment was reported; format: functional, Mus musculus; summary of the method: as §3
L1210 [11] = assay: Antitumor activity against L1210 lymphoid leukemia in CD2F1 mice at 50 mg/injection and measured as mean survival time of treated mice in days/mean survival time of control mice x 100 before second treatment was reported; format: functional, Mus musculus; summary of the method: as §1
L1210 [12] = assay: Antitumor activity against L1210 lymphoid leukemia in CD2F1 mice at 100 mg/injection and measured as mean weight change (days 5 minus 1) of treated mice minus mean weight change of control mice before first treatment was reported; format: functional, Mus musculus; summary of the method: as §3
L1210 [13] = assay: Antitumor activity against L1210 lymphoid leukemia in CD2F1 mice at 50 mg/injection and measured as mean weight change (days 5 minus 1) of treated mice minus mean weight change of control mice before second treatment was reported; format: functional, Mus musculus; summary of the method: as §3
L1210 [14] = assay: Antitumor activity against L1210 lymphoid leukemia in CD2F1 mice at a dose of 25 mg/injection measured as difference between estimated tumor burdens before first treatment; format: functional, Mus musculus; summary of the method: as §2
L1210 [15] = assay: Antitumor activity against L1210 lymphoid leukemia in CD2F1 mice at 100 mg/injection and measured as mean survival time of treated mice in days/mean survival time of control mice x 100 before first treatment was reported; format: functional, Mus musculus; summary of the method: as §1
L1210 [16] = assay: Antitumor activity against L1210 lymphoid leukemia in CD2F1 mice at a dose of 100 mg/injection measured as difference between estimated tumor burdens before first treatment; format: functional, Mus musculus; summary of the method: as §2
L1210 [17] = assay: Antitumor activity against L1210 lymphoid leukemia in CD2F1 mice at a dose of […] measured as difference between estimated tumor burdens before second treatment; format: functional, Mus musculus
L1210 [18] = assay: Antitumor activity against L1210 lymphoid leukemia in CD2F1 mice at a dose of 25 mg/injection measured as difference between estimated tumor burdens before second treatment; format: functional, Mus musculus; summary of the method: as §2
L1210 [19] = assay: Antitumor activity against L1210 lymphoid leukemia in CD2F1 mice at 300 mg/injection and measured as mean survival time of treated mice in days/mean survival time of control mice x 100 before first treatment was reported; format: functional, Mus musculus; summary of the method: as §1
L1210 [20] = assay: Antitumor activity against L1210 lymphoid leukemia in CD2F1 mice at a dose of 100 mg/injection and difference between estimated tumor burdens before second treatment; format: functional, Mus musculus; summary of the method: as §2
L1210 [21] = assay: Antitumor activity against L1210 lymphoid leukemia in CD2F1 mice at […] and measured as mean survival time of treated mice in days/mean survival time of control mice x 100 before second treatment was reported; format: functional, Mus musculus
L1210 [22] = assay: Antitumor activity against L1210 lymphoid leukemia in CD2F1 mice at 100 mg/injection and measured as mean weight change (days 5 minus 1) of treated mice minus mean weight change of control mice before second treatment was reported; format: functional, Mus musculus; summary of the method: as §3
L1210 [23] = assay: Antitumor activity against L1210 lymphoid leukemia in CD2F1 mice at 25 mg/injection and measured as mean survival time of treated mice in days/mean survival time of control mice x 100 before second treatment was reported; format: functional, Mus musculus; summary of the method: as §1
L1210 [24] = assay: Antitumor activity against L1210 lymphoid leukemia in CD2F1 mice at 200 mg/injection and measured as mean survival time of treated mice in days/mean survival time of control mice x 100 before first treatment was reported; format: functional, Mus musculus; summary of the method: as §1
L1210 [25] = assay: Antitumor activity against L1210 lymphoid leukemia in CD2F1 mice at 25 mg/injection and measured as mean survival time of treated mice in days/mean survival time of control mice x 100 before first treatment was reported; format: functional, Mus musculus; summary of the method: as §1
L1210 [26] = assay: Ability to inhibit growth of L1210 lymphocyte leukemia cell in culture; format: functional, cell-based; conditions: Mus musculus
L1210 [27] = assay: Antitumor activity against L1210 lymphoid leukemia in CD2F1 mice at 50 mg/injection and measured as mean weight change (days 5 minus 1) of treated mice minus mean weight change of control mice before first treatment was reported; format: functional, Mus musculus; summary of the method: as §3
L1210 [28] = assay: Antitumor activity against L1210 lymphoid leukemia in CD2F1 mice at […] and measured as mean weight change (days 5 minus 1) of treated mice minus mean weight change of control mice before second treatment was reported; format: functional, Mus musculus
L1210 [29] = assay: Antitumor activity against L1210 lymphoid leukemia in CD2F1 mice at 25 mg/injection and measured as mean weight change (days 5 minus 1) of treated mice minus mean weight change of control mice before first treatment was reported; format: functional, Mus musculus; summary of the method: as §3
L1210 [30] = assay: Antitumor activity against L1210 lymphoid leukemia in CD2F1 mice at 200 mg/injection and measured as mean weight change (days 5 minus 1) of treated mice minus mean weight change of control mice before first treatment was reported; format: functional, Mus musculus; summary of the method: as §3
L1210 [31] = assay: Antitumor activity against L1210 lymphoid leukemia in CD2F1 mice at 200 mg/injection and measured as mean weight change (days 5 minus 1) of treated mice minus mean weight change of control mice before second treatment was reported; format: functional, Mus musculus; summary of the method: as §3
P388 = assay: Compound was tested for mean survival time of treated mice in days / mean survival time of control mice x 100 against P388 lymphoid leukemia cells; Inactive; format: functional, Mus musculus
L1210 [32] = assay: Compound was tested for the concentration required to inhibit the growth rate of the control L1210 cells by 50%; Value ranges from 2.60-4.71; format: functional; conditions: Mus musculus, read-out: ID50 (the source's name)
L1210 [33] = assay: Compound was tested for its inhibitory activity against L1210 lymphoid leukemia; format: functional, cell-based; conditions: Mus musculus
L1210 [34] = assay: Compound was tested for mean survival time of treated mice in days / mean survival time of control mice x 100 against L1210 lymphoid leukemia cells; format: functional, Mus musculus; summary of the method: as §1

SMILES: Nc1nc(=O)n([C@H]2C[C@H](O)[C@@H](CO)O2)cc1F
ILS (L1210 [1]): >161%

SMILES: Nc1ccn(C2O[C@H](CO)[C@@H](O)[C@H]2O)c(=O)c1F (some centres not stated)
T/C (L1210 [2]): 182%
Net log kill (L1210 [3]): 2.2
Net log kill (L1210 [4]): 5.37
BWD (L1210 [5]): -4.7
Net log kill (L1210 [6]): 3.01
Net log kill (L1210 [7]): 3.91
T/C (L1210 [8]): 208%
T/C (L1210 [9]): 216%
BWD (L1210 [10]): -1
T/C (L1210 [11]): 185%
BWD (L1210 [12]): -3
BWD (L1210 [13]): -1.1
Net log kill (L1210 [14]): 1.3
T/C (L1210 [15]): 193%
Net log kill (L1210 [16]): 2.93
Net log kill (L1210 [17]): -0.97
Net log kill (L1210 [18]): 0.78
T/C (L1210 [19]): 230%
Net log kill (L1210 [20]): 5.54
T/C (L1210 [21]): 136%
BWD (L1210 [22]): -1.3
T/C (L1210 [23]): 157%
T/C (L1210 [24]): 208%
T/C (L1210 [25]): 169%
IC50 (L1210 [26]): 10.7 µM
BWD (L1210 [27]): -1.7
BWD (L1210 [28]): -0.5
BWD (L1210 [29]): -1
BWD (L1210 [30]): -4.8
BWD (L1210 [31]): -3.4

SMILES: Nc1c(F)c(O)nc(F)c1F
T/C (P388): <125%
IC50 (L1210 [32]): 47.1 µM

SMILES: Nc1c(F)cnc(O)c1F
T/C (P388): <125%
IC50 (L1210 [32]): 47.1 µM

SMILES: NNc1nc(F)c(F)c(N)c1F
T/C (P388): <125%
IC50 (L1210 [32]): 47.1 µM

IC50 (L1210 [33]): 17.8 µM
SMILES: Nc1ccn([C@@H]2O[C@H](CO)[C@@H](O)[C@H]2O)c(=O)c1

SMILES: Nc1c(F)cn(C2O[C@H](CO)[C@@H](O)[C@H]2O)c(=O)c1F (some centres not stated)
T/C (L1210 [34]): <125%

SMILES: Nc1c(F)cn([C@H]2C[C@H](O)[C@@H](CO)O2)c(=O)c1F
T/C (L1210 [34]): <125%

SMILES: Nc1ccn([C@@H]2O[C@H](CO)[C@@H](O)[C@@H]2O)c(=O)n1 [CYTARABINE]
ILS (L1210 [1]): >161%

SMILES: Nc1ccn([C@H]2C[C@H](O)[C@@H](CO)O2)c(=O)n1 [DOXECITINE]
ILS (L1210 [1]): >161%

SMILES: Nc1ccnc(O)c1F
T/C (P388): <125%

SMILES: Nc1ccn([C@H]2C[C@H](O)[C@@H](CO)O2)c(=O)c1F
T/C (L1210 [34]): <125%

SMILES: Nc1c(F)cnc(F)c1F
T/C (P388): <125%
IC50 (L1210 [32]): 47.1 µM

IC50 (L1210 [33]): 0.393 µM
SMILES: Nc1ncn([C@H]2C[C@H](O)[C@@H](CO)O2)c(=O)n1 [DECITABINE]

IC50 (L1210 [33]): 12.5 µM
SMILES: CC(=O)Nc1ccn([C@@H]2O[C@H](COC(C)=O)[C@@H](OC(C)=O)[C@H]2OC(C)=O)c(=O)c1F

IC50 (L1210 [33]): 0.409 µM
SMILES: Nc1ncn([C@@H]2O[C@H](CO)[C@@H](O)[C@H]2O)c(=O)n1 [AZACITIDINE]

SMILES: C[C@@]1(n2cc(F)c(N)c(F)c2=O)C[C@H](O)[C@@H](CO)O1
T/C (L1210 [34]): <125%

SMILES: Nc1cc(O)nc(F)c1
T/C (P388): <125%

SMILES: Nc1cc(O)ncc1F
T/C (P388): <125%
